Hits are enriched below; roughly 2.5% of the tested compounds scored in any of these assays.
Bfl-1 A1 inh = inhibitors of the anti-apoptotic protein A1, read as caspase activation; caspase activation, % (concentration not given with the values); MEF A1-2A-BIM cells, Caspase-Glo 3/7 luminescence, 3 h; percent of clofoctol response, vehicle zero; 330,000 tested, 0.066% active;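 active = over half of replicate activation scores above 10%, or exactly half above 10 with the replicate mean above 10; inconclusive = replicate mean below 10 yet half the replicates above 10; inactive = over half of replicates below 10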
Tb MetRS inh = Trypanosoma brucei MetRS inhibition; purified T. brucei MetRS, ATP depletion, Kinase-Glo luminescence; inhibition, % at 11.9 µM; 360,000 tested, 0.4% active; AID 624268;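 active = inhibition above a per-plate cutoff of the control wells' mean inhibition plus 3 SD, cut at about 5.5% in these data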
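Dosing: 11.9 µM compound single dose, 0.9% DMSO; Assay system: purified T. brucei MetRS enzyme; Measured by: Kinase-Glo luciferase luminescence reporting remaining unconsumed ATP; Schedule: 15 min plus 2 h at 25 °C.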
MC4R antagonist = human MC4R antagonism in cAMP assay | MC4R-expressing cells, MTII-stimulated cAMP, LANCE TR-FRET | P32245 | 360,000 tested, 0.48% active | inhibition, % at 6.5 µM;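 active = inhibition above its plate's cutoff, the mean of tested wells on that plate plus 3 SD, cut at about 29% in these data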
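Assay system: U2OS cells stably expressing human melanocortin 4 receptor (MC4R) / Dosing: 6.5 µM / Timing: compound 30 min, challenge 1 h, detection 1 h / Measured by: Eu-cAMP/anti-cAMP TR-FRET, emission 671 nm / Replicates: singlicate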
NLRP3 yeast inh = blocks the NALP3 inflammasome reconstituted in yeast; Yeast reconstituted NLRP3/ASC/caspase-1, beta-gal luminescence, 24 h; inhibition, % at 10 µM; 330,000 tested, 0.39% active; AID 2825;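 active = inhibition of 50% or more; inactive = inhibition below 50%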
MC4R barr agon = activates human MC4R beta-arrestin recruitment. activation, % at 8.9 µM. U2OS MC4R beta-arrestin complementation, luminescence; percent of melanotan II response, DMSO zero. 360,000 tested, 0.98% active. P32245. AID 540308;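 active = activation above a per-plate cutoff, the mean activation of sample wells on that plate plus 3 SD, cut at about 8% in these data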
NALP1 yeast inh = blocks the NALP1 inflammasome reconstituted in yeast; S. cerevisiae NALP1/ASC/caspase-1 growth, X-gal OD620, 72 h; inhibition, % at 10 µM; 280,000 tested, 0.61% active; in the data active = inhibition mostly above about 24%, no sharp cut-off; inactive = mostly below about 32%
MC4R barr conf = human MC4R beta-arrestin agonism confirmation; U2OS MC4R beta-arrestin recruitment, luminescence; scaled DMSO 0%, Melanotan II 100%; AID 602192; shares compounds with MC4R barr agon; activation, % at 8.9 µM; 2,400 tested, 31% active;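 active = mean activation across replicates above the hit cutoff set in the earlier primary screen, cut at about 8% in these data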
MOR-DOR barr ag = activates mu-delta opioid heterodimer, MC4R agonist counter-screen | shares compounds with MC4R barr agon | U2OS PathHunter beta-arrestin, beta-gal luminescence; percent of deltorphin B response, DMSO zero | activation, % at 9.2 µM | 2,400 tested, 5.8% active | AID 602194;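 active = mean activation across replicates exceeds the hit threshold derived in the earlier primary screen, cut at about 18% in these data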
Target sequence (P35372 whole entry, looked up): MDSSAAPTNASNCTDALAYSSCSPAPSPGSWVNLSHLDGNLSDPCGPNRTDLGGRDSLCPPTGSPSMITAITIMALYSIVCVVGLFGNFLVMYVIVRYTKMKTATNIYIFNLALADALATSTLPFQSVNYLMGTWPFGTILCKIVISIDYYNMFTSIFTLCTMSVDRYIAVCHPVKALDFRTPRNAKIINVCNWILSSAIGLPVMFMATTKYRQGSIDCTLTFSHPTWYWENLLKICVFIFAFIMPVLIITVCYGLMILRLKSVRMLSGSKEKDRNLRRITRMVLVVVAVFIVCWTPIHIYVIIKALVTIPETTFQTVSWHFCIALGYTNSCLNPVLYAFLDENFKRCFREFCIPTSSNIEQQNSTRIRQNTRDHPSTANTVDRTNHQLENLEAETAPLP
Target sequence (P41143 whole entry, looked up): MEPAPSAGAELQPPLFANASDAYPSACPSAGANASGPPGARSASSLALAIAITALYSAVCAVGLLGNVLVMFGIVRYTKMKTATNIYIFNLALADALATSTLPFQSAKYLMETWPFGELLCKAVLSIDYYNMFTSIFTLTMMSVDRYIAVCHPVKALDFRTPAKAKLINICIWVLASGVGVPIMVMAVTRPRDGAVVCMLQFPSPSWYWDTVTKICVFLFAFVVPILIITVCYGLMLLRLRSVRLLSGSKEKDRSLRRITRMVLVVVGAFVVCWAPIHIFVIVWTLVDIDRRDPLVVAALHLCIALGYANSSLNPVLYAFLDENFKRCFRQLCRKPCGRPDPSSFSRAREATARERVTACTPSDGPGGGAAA
Each line names hits and unclear results; the compound was inactive in the other large screens (follow-up assays come after a bar, where shown).

CCOc1ccc(NC(=O)CSc2nc3ccccc3nc2N2CCOCC2)cc1	none
CC(=O)N/C(=N/c1nc(C)cc(C)n1)Nc1ccc(C)cc1C	none
Cc1ccc(SCC(=O)Nc2ccc(C(=O)Nc3ccc(O)cc3)cc2)cc1	MC4R barr agon 10.8 | MC4R barr conf inactive | MOR-DOR barr ag inactive
CCn1cc(/C=C(\NC(=O)c2ccccc2F)C(=O)NCCN2CCOCC2)c2ccccc21	none
COc1ccc(Cn2c(C)c(C)c(C#N)c2NC(=O)Nc2ccc(Cl)cc2)cc1	MC4R barr agon 13 | MC4R barr conf inactive | MOR-DOR barr ag inactive
COc1ccc2sc3ccccc3c(=O)c2c1	none
Cc1ccc2c(COC(=O)c3ccccc3Br)cc(=O)oc2c1	MC4R barr agon 9.7 | MC4R barr conf inactive | MOR-DOR barr ag inactive
CCOc1ccc2nc(SCC(=O)NC3CCCc4ccccc43)sc2c1 (stereo not drawn)	MC4R barr agon 31 | MC4R barr conf inactive | MOR-DOR barr ag inactive
COc1ncnc2c1ncn2CCCN1CCN(Cc2ccc(C)cc2)CC1	none (no result: Bfl-1 A1 inh, NLRP3 yeast inh, NALP1 yeast inh)
Cc1ccc(SCC(=O)Nc2ccc(-c3nnc(-c4ccco4)o3)cc2)cc1	MC4R barr agon 18.3 | MC4R barr conf 9.1 | MOR-DOR barr ag inactive
CC1CCCN(C(=O)COC(=O)C2CCN(S(=O)(=O)c3ccc(Cl)c(C(F)(F)F)c3)CC2)C1 (stereo not drawn)	MC4R barr agon 56 (no result: NALP1 yeast inh) | MC4R barr conf inactive | MOR-DOR barr ag inactive
O=C1C2=C(NC(=S)NC2c2ccc(Cl)cc2)NC(c2ccc(Cl)cc2)N1c1ccc(Cl)cc1 (stereo not drawn)	MC4R barr agon 19 | MC4R barr conf 29 | MOR-DOR barr ag inactive
Cc1ccc2oc(-c3ccc(C)c(NC(=O)Cc4cccs4)c3)nc2c1	none
Cc1cccc2sc(NC(=O)C3CCCN(S(=O)(=O)c4cccc5nonc45)C3)nc12 (stereo not drawn)	MC4R barr agon 9.9 | MC4R barr conf inactive | MOR-DOR barr ag inactive
O=C(CSc1nc(Cc2ccccc2)nc2ccccc12)Nc1ccc2c(c1)OCCO2	MC4R barr agon 13.9 | MC4R barr conf inactive | MOR-DOR barr ag inactive
Cc1ccc(C(=O)c2ccc(C)cc2)cc1	none
CCCn1c(=S)[nH]c2cc(C(=O)N3CCN(c4ccc(F)cc4)CC3)ccc2c1=O	none (no result: Bfl-1 A1 inh, NLRP3 yeast inh, NALP1 yeast inh)
O=S(=O)(NC1CC2CCC1C2)c1ccc(Br)cc1 (stereo not drawn)	none
CC(=O)c1ccc(N2CCN(S(=O)(=O)c3cc4c(cc3C)NC(=O)CO4)CC2)cc1	MC4R barr agon 16 (no result: Bfl-1 A1 inh) | MC4R barr conf inactive | MOR-DOR barr ag inactive
CC(=O)c1c(C)[nH]c(C(=O)CSc2ncnc3sc(-c4ccccc4)cc23)c1C	MC4R barr agon 25.0 | MC4R barr conf 16.4 | MOR-DOR barr ag inactive
CN(C)CCCNC(=O)c1ccc(-c2nc(-c3ccc(Cl)cc3)cs2)cc1	MC4R barr agon 16 | MC4R barr conf 56 | MOR-DOR barr ag inactive
Cc1ccc2cc3c(NC(=O)c4ccco4)nn(CC(C)C)c3nc2c1	MC4R barr agon 12.9 | MC4R barr conf inactive | MOR-DOR barr ag inactive
O=C(CNC(=O)c1cccs1)Nc1cccc(S(=O)(=O)N2CCOCC2)c1	none (no result: Bfl-1 A1 inh, NALP1 yeast inh)
COc1c(C)cc(C(O)c2ncc(-c3ccc(Cl)cc3)[nH]2)cc1C (stereo not drawn)	none (no result: Bfl-1 A1 inh, NLRP3 yeast inh, NALP1 yeast inh)
Cc1n[nH]c(=S)n1/N=C/c1ccccc1OCc1ccc(Cl)cc1Cl	MC4R barr agon 19 | MC4R barr conf 16 | MOR-DOR barr ag inactive
COc1ccc(-c2nc(-c3ccc(Br)o3)no2)cc1	MC4R barr agon 13 | MC4R barr conf inactive | MOR-DOR barr ag inactive
COc1ccccc1C(=O)NC(CCSC)C(=O)NNC(=O)C(C)Oc1ccccc1F (stereo not drawn)	none (no result: NALP1 yeast inh)
Cc1ccc(NC(=O)CN(C)C(=O)c2sc3cc(Cl)ccc3c2Cl)cc1	MC4R barr agon 10 (no result: NALP1 yeast inh) | MC4R barr conf inactive | MOR-DOR barr ag inactive
Cc1ccc(NC(=O)C2(C)CCN2C(=O)Cc2ccc(C(C)(C)C)cc2)cc1C (stereo not drawn)	none (no result: Bfl-1 A1 inh, NLRP3 yeast inh, NALP1 yeast inh)
CCOc1ccc(C(=O)Nc2ccc(NC(=O)c3ccccc3)c(C)c2)cc1[N+](=O)[O-]	MC4R barr agon 12 | MC4R barr conf inactive | MOR-DOR barr ag inactive
O=C(Nc1ccc2c(c1)OCO2)c1nn(-c2ccccc2)c(=O)c2ccccc12	MC4R barr agon 10.7 | MC4R barr conf inactive | MOR-DOR barr ag inactive
Nc1nc(CCl)nc(Nc2cccc3ccccc23)n1	MC4R barr agon 26 | MC4R barr conf 19 | MOR-DOR barr ag 43
CC(C)(C)c1nn(-c2ccccc2)c2[nH]c(=O)c(CNCc3ccc4c(c3)OCO4)cc12	MC4R barr agon 16 | MC4R barr conf 14 | MOR-DOR barr ag inactive
Cc1cc(/C=C(\C#N)C(=O)NCCc2c[nH]c3ccccc23)c(C)n1C	none
CCOc1cccc(NCc2cc3c(C(C)(C)C)nn(-c4ccccc4)c3[nH]c2=O)c1	none
Cc1ccc2nc(C)cc(C(=O)N/N=C/c3ccncc3)c2c1	none
Cc1ccc(-c2nnc(-c3ccc(NC(=O)Cc4cccs4)cc3)o2)cc1	MC4R barr agon 35.9 | MC4R barr conf 21.7 | MOR-DOR barr ag inactive
N#Cc1c(-c2cccc(Br)c2)cc(-c2cccnc2)nc1N	MC4R barr agon 32 | MC4R barr conf inactive | MOR-DOR barr ag inactive
COc1cc(O)c(CC=C(C)C)c(O)c1C(=O)CCc1ccc(O)cc1	MC4R barr agon 36 | MC4R barr conf 32 | MOR-DOR barr ag inactive
COc1ccc([C@@H](OC)[C@@]2(Cc3ccc(O)cc3)N=C(N)N(C)C2=O)cc1	none (no result: NALP1 yeast inh)
O=C(CNC(=O)c1ccc(Cl)cc1Cl)OC1CCCCC1=O (stereo not drawn)	none (no result: NALP1 yeast inh)
NC(CCc1ccccc1)c1csc(NC(=O)Nc2ccccc2Oc2ccccc2)n1 (stereo not drawn)	MC4R barr agon 18 (no result: Bfl-1 A1 inh, NLRP3 yeast inh, NALP1 yeast inh) | MC4R barr conf inactive | MOR-DOR barr ag 25
C[C@H]1CN([C@@H](C)CO)C(=O)c2cc(NC(=O)NC3CCCCC3)ccc2O[C@H]1CN(C)C(=O)Nc1ccc(C(F)(F)F)cc1	none (no result: NALP1 yeast inh)
CCC(=O)NC(=S)Nc1ccc(NC(=O)c2ccc(C)c([N+](=O)[O-])c2)cc1	MC4R barr agon 11 | MC4R barr conf inactive | MOR-DOR barr ag inactive
NC(Cc1ccc(Cl)cc1)c1csc(NC(=O)Nc2ccccc2-c2ccccc2)n1 (stereo not drawn)	MC4R barr agon 19 (no result: Bfl-1 A1 inh, NLRP3 yeast inh, NALP1 yeast inh) | MC4R barr conf 11 | MOR-DOR barr ag inactive

Screening data as filed in PubChem.
